Test results: ChEMBL document CHEMBL1671794, “Synthesis and SAR studies on azetidine-containing dipeptides as HCMV inhibitors” (Bioorg Med Chem, 2011)
Calls of active or inactive are those of the source. The calls are words filed in the database; no cut-off is given here.

System: Vaccinia virus
Assay: Antiviral activity against Vaccinia virus infected in HELF assessed as virus-induced cytopathogenicity at 20 to 100 uM after 4 days by microscopy
Assay type: functional, organism-based
Settings: Orthopoxvirus vaccinia
Procedure, shortened: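 Near-confluent MDCK (influenza) or confluent HEL monolayers were inoculated with 100 CCID50 of virus. After 1-h adsorption, residual virus was removed, and cells were incubated with fivefold serial dilutions of compound. Cytopathicity was scored microscopically once untreated infected controls reached complete CPE. Minimal cytotoxic concentration was read as microscopically visible alteration of cell morphology.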

Which Activity does the source give for `C[C@H](NC(=O)[C@]1(Cc2ccccc2)CCN1C(=O)OCC1c2ccccc2-c2ccccc21)C(N)=O` here?
The Activity was “inactive”.
